From ChEMBL document CHEMBL5357047, “The development of thymol-isatin hybrids as broad-spectrum antibacterial agents with potent anti-MRSA activity” (RSC Med Chem, 2024)
≈ marks a conversion by molar mass, not a printed value.

Tests used:
Assay type in all cases: functional
Enterococcus faecalis [1] = assay: Antibacterial activity against clinically isolated Enterococcus faecalis RBRJ015 assessed as inhibition of bacterial growth at 50 uM measured after 48 hrs by agar well diffusion method; conditions: read-out: IZ
Acinetobacter baumannii = assay: Antibacterial activity against clinically isolated Acinetobacter baumannii RBRJ027 assessed as inhibition of bacterial growth at 50 uM measured after 48 hrs by agar well diffusion method; conditions: read-out: IZ
Staphylococcus aureus [2] = assay: Bactericidal activity against Staphylococcus aureus MTCC 740 assessed as inhibition of bacterial growth measured after 48 hrs by agar plate method
Outline: (§1)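 MBC: aliquots from microdilution wells without colour change subcultured on drug-free Mueller Hinton agar, 48 h at 37 °C aerobically. MBC is the lowest concentration with no visible growth. Triplicate.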

Enterobacter cloacae = assay: Antibacterial activity against clinically isolated Enterobacter cloacae RBRJ017 assessed as inhibition of bacterial growth at 50 uM measured after 48 hrs by agar well diffusion method; conditions: read-out: IZ
Escherichia coli [3] = assay: Antibacterial activity against clinically isolated Escherichia coli RBRJ005 assessed as inhibition of bacterial growth at 50 uM measured after 48 hrs by agar well diffusion method; conditions: read-out: IZ
Staphylococcus aureus [4] = assay: Antibacterial activity against clinically isolated Methicillin-resistant Staphylococcus aureus assessed as inhibition of bacterial growth measured after 48 hrs by broth microdilution method
Staphylococcus aureus [5] = assay: Antibacterial activity against Staphylococcus aureus MTCC 740 assessed as inhibition of bacterial growth measured after 48 hrs by broth microdilution method
Staphylococcus aureus [6] = assay: Bactericidal activity against clinically isolated Methicillin-resistant Staphylococcus aureus assessed as inhibition of bacterial growth measured after 48 hrs by agar plate method
Escherichia coli [7] = assay: Antibacterial activity against clinically isolated Escherichia coli RBRJ013 assessed as inhibition of bacterial growth at 50 uM measured after 48 hrs by agar well diffusion method; conditions: read-out: IZ
Pseudomonas aeruginosa = assay: Antibacterial activity against Pseudomonas aeruginosa MTCC 424 assessed as inhibition of bacterial growth at 50 uM measured after 48 hrs by agar well diffusion method; conditions: read-out: IZ
Klebsiella pneumoniae [8] = assay: Antibacterial activity against clinically isolated Klebsiella pneumoniae RBRJ024 assessed as inhibition of bacterial growth at 50 uM measured after 48 hrs by agar well diffusion method; conditions: read-out: IZ
Klebsiella pneumoniae [9] = assay: Antibacterial activity against Klebsiella pneumoniae MTCC 109 assessed as inhibition of bacterial growth at 50 uM measured after 48 hrs by agar well diffusion method; conditions: read-out: IZ
Staphylococcus aureus [10] = assay: Antibacterial activity against Methicillin-resistant Staphylococcus aureus ATCC 33591 assessed as inhibition of bacterial growth measured after 48 hrs by broth microdilution method
Escherichia coli [11] = assay: Antibacterial activity against Escherichia coli MTCC 119 assessed as inhibition of bacterial growth at 50 uM measured after 48 hrs by agar well diffusion method; conditions: read-out: IZ
Staphylococcus aureus [12] = assay: Antibacterial activity against clinically isolated Methicillin-resistant Staphylococcus aureus assessed as inhibition of bacterial growth at 50 uM measured after 48 hrs by agar well diffusion method; conditions: read-out: IZ
Klebsiella pneumoniae [13] = assay: Antibacterial activity against clinically isolated Klebsiella pneumoniae RBRJ019 assessed as inhibition of bacterial growth at 50 uM measured after 48 hrs by agar well diffusion method; conditions: read-out: IZ
Staphylococcus aureus [14] = assay: Bactericidal activity against Methicillin-resistant Staphylococcus aureus ATCC 33591 assessed as inhibition of bacterial growth measured after 48 hrs by agar plate method; outline: as §1
Enterococcus faecalis [15] = assay: Antibacterial activity against Enterococcus faecalis MTCC 439 assessed as inhibition of bacterial growth at 50 uM measured after 48 hrs by agar well diffusion method; conditions: read-out: IZ
Staphylococcus aureus [16] = assay: Antibacterial activity against Methicillin-resistant Staphylococcus aureus ATCC 33591 assessed as inhibition of bacterial growth at 50 uM measured after 48 hrs by agar well diffusion method; conditions: read-out: IZ
Outline: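 Agar well diffusion on Mueller Hinton agar seeded with bacteria at 0.5 McFarland. […] Incubated 48 h at 37 °C aerobically; zone of inhibition diameter (mm) measured. Triplicate.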

Staphylococcus aureus [17] = assay: Antibacterial activity against clinically isolated Staphylococcus aureus RBRJ010 assessed as inhibition of bacterial growth at 50 uM measured after 48 hrs by agar well diffusion method; conditions: read-out: IZ
[18] = system: Staphylococcus epidermidis; assay: Antibacterial activity against Staphylococcus epidermidis MTCC 435 assessed as inhibition of bacterial growth at 50 uM measured after 48 hrs by agar well diffusion method; conditions: read-out: IZ
Staphylococcus aureus [19] = assay: Antibacterial activity against Staphylococcus aureus MTCC 740 assessed as inhibition of bacterial growth at 50 uM measured after 48 hrs by agar well diffusion method; conditions: read-out: IZ
Staphylococcus aureus [20] = assay: Antibacterial activity against clinically isolated Staphylococcus aureus RBRJ010 assessed as inhibition of bacterial growth measured after 48 hrs by broth microdilution method
Staphylococcus aureus [21] = assay: Bactericidal activity against clinically isolated Staphylococcus aureus RBRJ010 assessed as inhibition of bacterial growth measured after 48 hrs by agar plate method
Outline: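 MBC: 10 μL from wells showing no INT colour change after broth microdilution subcultured on drug-free Mueller Hinton agar, 48 h at 37 °C aerobically; lowest concentration with no visible growth taken as MBC (μM). Triplicate.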

Row | Compound | zone of inhibition at 50 µM (Enterococcus faecalis [1]) [mm] | zone of inhibition at 50 µM (Acinetobacter baumannii) [mm] | MBC (Staphylococcus aureus [2]) [µM] | zone of inhibition at 50 µM (Enterobacter cloacae) [mm] | zone of inhibition at 50 µM (Escherichia coli [3]) [mm] | MIC (Staphylococcus aureus [5]) [µM] | zone of inhibition at 50 µM (Escherichia coli [7]) [mm] | zone of inhibition at 50 µM (Pseudomonas aeruginosa) [mm] | zone of inhibition at 50 µM (Klebsiella pneumoniae [8]) [mm] | zone of inhibition at 50 µM (Klebsiella pneumoniae [9]) [mm] | zone of inhibition at 50 µM (Escherichia coli [11]) [mm] | zone of inhibition at 50 µM (Staphylococcus aureus [12]) [mm] | zone of inhibition at 50 µM (Klebsiella pneumoniae [13]) [mm] | zone of inhibition at 50 µM (Enterococcus faecalis [15]) [mm] | zone of inhibition at 50 µM (Staphylococcus aureus [16]) [mm] | zone of inhibition at 50 µM (Staphylococcus aureus [17]) [mm] | zone of inhibition at 50 µM [18] [mm] | zone of inhibition at 50 µM (Staphylococcus aureus [19]) [mm] | other results
1 | Cc1ccc(C(C)C)c(OCc2cn(CCCN3C(=O)C(=O)c4cc(Br)ccc43)nn2)c1 | 12.2 | 11.2 | 62.5 (≈ 31.1 µg/mL) | 14.2 | 15.4 | 31.2 (≈ 15.5 µg/mL) | 15.5 | 11.4 | 13.3 | 14.3 | 14.1 | 21.2 | 13.2 | 12.1 | 21.5 | 19.3 | 17.2 | 21.2 | MIC (Staphylococcus aureus [4]): 31.2 µM (≈ 15.5 µg/mL); MBC (Staphylococcus aureus [6]): 62.5 µM (≈ 31.1 µg/mL); MIC (Staphylococcus aureus [10]): 62.5 µM (≈ 31.1 µg/mL); MBC (Staphylococcus aureus [14]): 125 µM (≈ 62.2 µg/mL)
2 | Cc1ccc(C(C)C)c(OCc2cn(CCCCN3C(=O)C(=O)c4ccccc43)nn2)c1 | 17.6 | 11.2 | 31.2 (≈ 13.5 µg/mL) | 12.6 | 13.6 | 15.6 (≈ 6.75 µg/mL) | 11.5 | 13.7 | 15.6 | 15.2 | 16.5 | 19.6 | 14.4 | 13.2 | 19 | 16.2 | 16.2 | 22.1 | 
3 | Cc1ccc(C(C)C)c(OCc2cn(CCN3C(=O)C(=O)c4cc(C)ccc43)nn2)c1 | 16.3 | 12.7 |  | 14.2 | 12.7 |  | 11.4 | 11.3 | 15.7 | 16.6 | 17.1 | 16.2 | 15.4 | 14.3 | 16 | 21.2 | 19.6 | 18.2 | MIC (Staphylococcus aureus [20]): 31.2 µM (≈ 13.1 µg/mL); MBC (Staphylococcus aureus [21]): 62.5 µM (≈ 26.2 µg/mL)
4 | COc1ccc2c(c1)C(=O)C(=O)N2CCn1cc(COc2cc(C)ccc2C(C)C)nn1 | 11.3 | 11.4 |  | 13.2 | 11.5 |  | 11.1 | 11.5 | 14.9 | 15.3 | 16.2 | 15.3 | 14.6 | 15.5 | 15.5 | 20.3 | 16.4 | 16.2 | MIC (Staphylococcus aureus [20]): 62.5 µM (≈ 27.2 µg/mL); MBC (Staphylococcus aureus [21]): 125 µM (≈ 54.3 µg/mL)
5 | Cc1ccc(C(C)C)c(OCc2cn(CCN3C(=O)C(=O)c4cc(F)ccc43)nn2)c1 | 19.3 | 11.9 | 125 (≈ 52.8 µg/mL) | 14.2 | 14.3 | 62.5 (≈ 26.4 µg/mL) | 14.2 | 14.2 | 13.2 | 15.2 | 13.3 | 16.6 | 14.2 | 15.1 | 15.3 | 19.2 | 17.3 | 20.3 | 
6 | Cc1ccc(C(C)C)c(OCc2cn(CCCCN3C(=O)C(=O)c4cc(F)ccc43)nn2)c1 | 14.6 | 11.8 |  | 12.5 | 12.2 |  | 11.1 | 12.2 | 11.3 | 14.4 | 11.2 | 16.2 | 13.2 | 10 | 16.4 | 12.2 | 15.1 | 19.2 | 
7 | Cc1ccc(C(C)C)c(OCc2cn(CCCN3C(=O)C(=O)c4cc(I)ccc43)nn2)c1 | 11.1 | 11.5 | 125 (≈ 68 µg/mL) | 13.7 | 12.3 | 31.2 (≈ 17 µg/mL) | 11.2 | 11.6 | 12.7 | 12.3 | 13.2 | 20.2 | 11.3 | 11.7 | 20.5 | 19 | 14.2 | 20.2 | MIC (Staphylococcus aureus [4]): 62.5 µM (≈ 34 µg/mL); MBC (Staphylococcus aureus [6]): 125 µM (≈ 68 µg/mL); MIC (Staphylococcus aureus [10]): 62.5 µM (≈ 34 µg/mL); MBC (Staphylococcus aureus [14]): 125 µM (≈ 68 µg/mL)
